This is an account of results in ChEMBL document CHEMBL4414638, “Structure-Activity Relationship of Peptide-Conjugated Chloramphenicol for Inhibiting Escherichia coli” (J Med Chem, 2019).

Data set [1] has as its system Escherichia coli. Put plainly: Antibacterial activity against ompF gene deficient Escherichia coli assessed as reduction in bacterial growth at 0.1 to 100 uM incubated for 16 hrs. It counts as functional, organism-based.
Data set [2] is described as follows: Drug metabolism in human HepG2 cells lysates assessed as esterase-mediated drug hydrolysis at 200 uM incubated up to 24 hrs by HPLC analysis. The data set is classed as ADME, subcellular, Lysate. The note with it: hepg2, 24 h.
Data set [3] deals with Escherichia coli. Put plainly: Antibacterial activity against Escherichia coli K-12 assessed as reduction in bacterial growth incubated for 16 hrs. It counts as functional. Particulars: K-12, 16 h.
The subject of data set [4] is Escherichia coli. Put plainly: Antibacterial activity against Escherichia coli K-12 assessed as reduction in bacterial growth incubated for 16 hrs in presence of porcine liver esterase. The data set is classed as functional. Particulars: K-12, 16 h.
The test system of data set [5] is Escherichia coli. Put plainly: Antibacterial activity against yqiA gene deficient Escherichia coli assessed as reduction in bacterial growth at 0.1 to 100 uM incubated for 16 hrs. It counts as functional, organism-based.
The nature of data set [6]: Drug metabolism in Escherichia coli K-12 lysates assessed as esterase-mediated drug hydrolysis at 200 uM incubated up to 24 hrs by HPLC analysis. The data set is classed as ADME, subcellular, Lysate. The note with it: escherichia coli k-12, isolated protein.
Data set [7] deals with Escherichia coli. The data set can be described thus: Antibacterial activity against acrA gene deficient Escherichia coli assessed as reduction in bacterial cell viability at 0.1 to 100 uM incubated for 16 hrs relative to control. It counts as functional.
The nature of data set [8]: Drug metabolism in human serum assessed as formation of chloramphenicol at 200 uM at 37 degC after 24 hrs by LC-MS analysis relative to control.
In data set [9] the test system is Escherichia coli. The data set can be described thus: Antibacterial activity against ypfH gene deficient Escherichia coli assessed as reduction in bacterial growth at 0.1 to 100 uM incubated for 16 hrs. It counts as functional, organism-based.
Data set [10] concerns Escherichia coli. Put plainly: Antibacterial activity against bioH gene deficient Escherichia coli assessed as reduction in bacterial growth at 0.1 to 100 uM incubated for 16 hrs. It counts as functional, organism-based.
Data set [11] deals with Escherichia coli. Put plainly: Antibacterial activity against Escherichia coli K-12 assessed as reduction in bacterial growth incubated for 16 hrs in absence of porcine liver esterase. It counts as functional. Particulars: K-12, 16 h.
The test system of data set [12] is Escherichia coli. The data set can be described thus: Antibacterial activity against ybfF gene deficient Escherichia coli assessed as reduction in bacterial growth at 0.1 to 100 uM incubated for 16 hrs. It counts as functional, organism-based.
Data set [13] in a line: Drug metabolism in Escherichia coli K-12 lysates assessed as esterase-mediated drug hydrolysis by measuring apparent first-order rate constant at 200 uM incubated up to 24 hrs by HPLC analysis. The data set is classed as ADME, subcellular, Lysate. Particulars: escherichia coli k-12, isolated protein.
For data set [14], the system named is Escherichia coli. The data set can be described thus: Antibacterial activity against yeiG gene deficient Escherichia coli assessed as reduction in bacterial growth at 0.1 to 100 uM incubated for 16 hrs. It counts as functional, organism-based.
For data set [15], the system named is Escherichia coli. Put plainly: Antibacterial activity against frsA gene deficient Escherichia coli assessed as reduction in bacterial growth at 0.1 to 100 uM incubated for 16 hrs. It counts as functional, organism-based.
The subject of data set [16] is Escherichia coli. The data set can be described thus: Antibacterial activity against ydgR gene deficient Escherichia coli assessed as reduction in bacterial growth at 0.1 to 100 uM incubated for 16 hrs. It counts as functional, organism-based.
Data set [17] has as its system Escherichia coli. The data set can be described thus: Antibacterial activity against fepA gene deficient Escherichia coli assessed as reduction in bacterial growth at 0.1 to 100 uM incubated for 16 hrs. It counts as functional, organism-based.
Data set [18] relates to Escherichia coli. The data set can be described thus: Antibacterial activity against yfbB gene deficient Escherichia coli assessed as reduction in bacterial growth at 0.1 to 100 uM incubated for 16 hrs. The data set is classed as functional, organism-based.
The subject of data set [19] is Escherichia coli. The data set can be described thus: Antibacterial activity against yjfP gene deficient Escherichia coli assessed as reduction in bacterial growth at 0.1 to 100 uM incubated for 16 hrs. The data set is classed as functional, organism-based.
Data set [20] can be described thus: Cytotoxicity in human HS5 cells assessed as reduction in cell viability at 0.5 to 50 uM incubated […] relative to chloramphenicol. The data set is classed as cell-based. Summed up:
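HS-5 cells were exposed for 24 h to conjugates and chloramphenicol at 20, 200 or 2000 μM, or to comparator antibiotics at 0.5, 5 or 50 μM, and cell viability was then read.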

In data set [21] the test system is HEK293. The data set can be described thus: Cytotoxicity in human HEK293 cells assessed as reduction in cell viability at 0.5 uM […] relative to chloramphenicol. It counts as cell-based. The note with it: hek293, 0.5 µM.
Data set [22] can be described thus: Cytotoxicity in human HS5 cells assessed as reduction in cell viability at 20 uM to 2 mM incubated up to […]rs relative to chloramphenicol. The data set is classed as cell-based.
Data set [23] concerns HEK293. Put plainly: Cytotoxicity in human HEK293 cells assessed as reduction in cell viability at 20 uM […] relative to chloramphenicol. It counts as cell-based. Particulars: hek293, 20 µM.
Data set [24] is described as follows: Drug metabolism in human serum assessed as formation of chloramphenicol at 200 uM at 37 degC after 2 hrs by LC-MS analysis relative to control.

Converted amounts (≈) assume the structure as drawn. The source made the active and inactive calls. The calls are words filed in the database; no cut-off is given here.

For orientation: MIC means the least concentration at which growth counts as inhibited.

For the molecule `NCCCC[C@@H](NC(=O)[C@@H](CCCCN)NC(=O)CCC(=O)OC[C@@H](NC(=O)C(Cl)Cl)[C@H](O)c1ccc([N+](=O)[O-])cc1)C(=O)O`, the result with Escherichia coli [1], in the data set with Escherichia coli [16] and in the data set on Escherichia coli [17] was Active. In addition, the Drug metabolism entry in [2], in data set [6] and in [8] was “Metabolite_Detected” throughout. Further, the MIC in the data set with Escherichia coli [3] was determined as 200 µM; in the data set on Escherichia coli [4] it was 100 µM; with Escherichia coli [11], 200 µM (≈ 136 µg/mL). Also, the outcome with Escherichia coli [5], with Escherichia coli [9], in the data set with Escherichia coli [10], in the data set with Escherichia coli [12], with Escherichia coli [14] and in the data set with Escherichia coli [15] was inactive. In addition, the result in the data set with Escherichia coli [18] and in the data set on Escherichia coli [19] was inactive. Also, the Activity with Escherichia coli [7] is 20%. Moreover, the K in data set [13] was 0.317 h⁻¹.
Turning to `O=C(O)c1cn(C2CC2)c2cc(N3CCNCC3)c(F)cc2c1=O` [CIPROFLOXACIN], the Activity entry in data set [20] is reported as “Non-Toxic”; in the data set on HEK293 [21], “Toxic”.
For `NCCCC[C@H](NC(=O)CNC(=O)CCC(=O)OC[C@@H](NC(=O)C(Cl)Cl)[C@H](O)c1ccc([N+](=O)[O-])cc1)C(=O)O`, the minimal inhibitory concentration (MIC) with Escherichia coli [3] is 20 µM. Moreover, the Drug metabolism result in [8] and in data set [24] was “Metabolite_Detected” throughout. Besides, the Activity entry in data set [22] is on record as “Non-Toxic”; with HEK293 [23] it was “Toxic”.
In the case of `O=C(O)CNC(=O)[C@@H](CO)NC(=O)CCC(=O)OC[C@@H](NC(=O)C(Cl)Cl)[C@H](O)c1ccc([N+](=O)[O-])cc1`, the result with Escherichia coli [1], with Escherichia coli [16] and in the data set with Escherichia coli [17] was Active. The Drug metabolism entry in data set [2], in [6] and in data set [8] was “Metabolite_Detected” throughout. In addition, the figures for the minimum inhibitory concentration (MIC) in the data set with Escherichia coli [3], in the data set with Escherichia coli [4] and with Escherichia coli [11] were 40 µM, 40 µM and 40 µM (≈ 22.7 µg/mL), respectively. Also, the result in the data set on Escherichia coli [5], with Escherichia coli [9], in the data set with Escherichia coli [10], in the data set with Escherichia coli [12], with Escherichia coli [14] and in the data set with Escherichia coli [15] was inactive. Further, the result in the data set with Escherichia coli [18] and in the data set on Escherichia coli [19] was inactive. In the data set on Escherichia coli [7], the Activity is 40%. Besides, in data set [13], the K stood at 1.267 h⁻¹.
As for `O=C(CCC(=O)OC[C@@H](NC(=O)C(Cl)Cl)[C@H](O)c1ccc([N+](=O)[O-])cc1)NCC(=O)NCC(=O)N[C@H](Cc1ccccc1)C(=O)O`, the MIC in the data set with Escherichia coli [3] was determined as 20 µM. For the same molecule, the Drug metabolism entry in [8] and in [24] was “Metabolite_Detected” in each case. Moreover, the Activity result was “Non-Toxic” in data set [22] and “Toxic” in the data set on HEK293 [23].
In the case of `COc1cc(Cc2cnc(N)nc2N)cc(OC)c1OC` [TRIMETHOPRIM], the minimum inhibitory concentration (MIC) in the data set on Escherichia coli [3] stood at 1 mg/L. Besides, the Activity entry in data set [20] is given as “Non-Toxic”; in the data set on HEK293 [21] it was “Toxic”.
The corresponding values for `CC[C@H]1OC(=O)[C@H](C)C(=O)[C@H](C)[C@@H](O[C@@H]2O[C@H](C)C[C@H](N(C)C)[C@H]2O)[C@](C)(OC)C[C@@H](C)C(=O)[C@H](C)[C@H]2N(CCCCn3cnc(-c4cccnc4)c3)C(=O)O[C@]12C` [TELITHROMYCIN] are 0.6 mg/L, “Non-Toxic” and “Toxic”.
For the molecule `O=C(CCC(=O)OC[C@@H](NC(=O)C(Cl)Cl)[C@H](O)c1ccc([N+](=O)[O-])cc1)NCC(=O)N[C@H](CO)C(=O)O`, the outcome in the data set with Escherichia coli [1], with Escherichia coli [16] and with Escherichia coli [17] was Active. For the same molecule, the Drug metabolism entry in [2], in [6], in data set [8] and in data set [24] was “Metabolite_Detected” each time. The MIC in the data set with Escherichia coli [3] amounted to 20 µM; in the data set with Escherichia coli [4] it was 20 µM; with Escherichia coli [11], 20 µM (≈ 11.3 µg/mL). For the same molecule, the outcome in the data set with Escherichia coli [5], in the data set with Escherichia coli [9], in the data set with Escherichia coli [10], in the data set on Escherichia coli [12], in the data set on Escherichia coli [14] and in the data set on Escherichia coli [15] was inactive. Further, the result in the data set on Escherichia coli [18] and in the data set with Escherichia coli [19] was inactive. The results for the Activity (in the data set with Escherichia coli [7]; in [22]; in the data set with HEK293 [23]) were 30%, “Non-Toxic” and “Toxic”, respectively. Further, the K in [13] amounted to 3.763 h⁻¹.
As for `NCCCC[C@H](NC(=O)[C@H](CCCCN)NC(=O)CCC(=O)OC[C@@H](NC(=O)C(Cl)Cl)[C@H](O)c1ccc([N+](=O)[O-])cc1)C(=O)O`, the outcome in the data set with Escherichia coli [1], with Escherichia coli [16] and in the data set with Escherichia coli [17] was Active. Also, the Drug metabolism entry in [2], in data set [6] and in [8] was “Metabolite_Detected” throughout. The MIC was 200 µM in the data set with Escherichia coli [3], 200 µM in the data set on Escherichia coli [4] and 200 µM (≈ 136 µg/mL) with Escherichia coli [11]. In addition, the result in the data set with Escherichia coli [5], with Escherichia coli [9], with Escherichia coli [10], in the data set with Escherichia coli [12], in the data set on Escherichia coli [14] and in the data set with Escherichia coli [15] was inactive. Besides, the outcome in the data set on Escherichia coli [18] and in the data set on Escherichia coli [19] was inactive. The Activity in the data set with Escherichia coli [7] turned out to be 50%. Moreover, in data set [13], the K was found to be 0.31 h⁻¹.
